According to ChEMBL document CHEMBL1128231, “Amphoteric drugs. 3. Synthesis and antiallergic activity of 3-[(5,11-dihydro[1]benzoxepino[4,3-b]pyridin-11-ylidene)piperidino]propionic acid derivatives and related compounds” (J Med Chem, 1995):

Columns and labels:
[1] = Selectivity as the ratio of ID50 value to that of ED50 value in mice.; type: functional
How it was run: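 Ratio B/A: B = oral ID50 for ex vivo [3H]mepyramine binding in mouse brain membranes (1 h post-dose); A = oral ED50 against histamine-induced skin vascular permeability in mice.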

Rattus norvegicus [2] = assay: Antiallergic activity was evaluated by inhibitory effect on compound 48/80-induced lethality in rats at a dose 0.01 (mg/kg, po); type: functional
How it was run: (§1)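 Male Wistar rats, 6 weeks old, fasted 24 h, n = 5. Survival beyond 2 h scored all-or-none; percent inhibition of lethality recorded at each oral dose.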

[3] = molecular target: Histamine H1 receptor (Mus musculus) (UniProt P70174); assay: Ex vivo inhibition of [3H]mepyramine binding to mouse brain membrane H1 receptor after oral administration; type: functional, organism-based
How it was run: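 Male ICR mice (6 weeks, starved 24 h) dosed orally with compound or vehicle; brain taken 1 h later and homogenized in 40 volumes 50 mM phosphate buffer pH 7.4. Membranes incubated with [3H]mepyramine (final 2 nM), 25 °C, 30 min; filtered, scintillation counted.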

Rattus norvegicus [4] = assay: Antiallergic activity was evaluated by inhibitory effect on 48/80-induced lethality in rats at a dose 1 (mg/kg, po); type: functional; how it was run: as §1
Mus musculus [5] = assay: Inhibitory effect on histamine-induced increase in vascular permeability in mice upon oral administration; type: functional
How it was run: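 Male ICR mice (6 weeks, starved 20 h) dosed orally; 1 h later, under light ether, intradermal histamine dihydrochloride 2.5 µg/site plus saline after iv 0.2 mL 1% Evans blue. Killed 30 min later; extravasated dye extracted and assayed. ED50 from log-logit dose–percent inhibition, least squares, with 95% confidence limits.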

Rattus norvegicus [6] = assay: Antiallergic activity was evaluated by inhibitory effect on 48/80-induced lethality in rats at a dose 0.1 (mg/kg, po); type: functional; how it was run: as §1
Rattus norvegicus [7] = assay: Antiallergic activity was evaluated by inhibitory effect on compound 48/80-induced lethality in rats at a dose 10 (mg/kg, po); type: functional; how it was run: as §1
[8] = Octanol-buffer partition coefficient determined by dividing its equilibrium organic concentration by its aqueous concentration; type: physicochemical; settings: octanol/water
How it was run: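 Sample dissolved at 10 µg/mL in Sørensen buffer pH 7.4; equal volumes buffer and 1-octanol shaken 24 h at 25 °C, centrifuged. Each phase quantified by HPLC (UV 254 nm, ODS column, 0.03 M phosphate pH 3.0–CH3CN 7:3). PCoct = organic/aqueous equilibrium concentration.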

Mus musculus [9] = assay: Tested for Hexobarbital-induced anesthesia in mice by measuring dose which produced 50% increase of the sleeping time upon oral administration; type: functional; settings: read-out: ID50 (the source's name)
How it was run: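 Male ICR mice (5 weeks, starved 20–24 h) dosed orally; 1 h later hexobarbital 80 mg/kg ip. Sleeping time = duration of loss of righting reflex; responders show >50% increase over controls. ID50 from number responding at each dose by Litchfield–Wilcoxon, with 95% confidence limits.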

Cavia porcellus [10] = assay: Histamine induced in lethality in guinea pigs at 8 hr after oral dose of 0.02 mg/kg; type: functional
How it was run: (§2)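 Male Hartley guinea pigs, 6 weeks old, fasted 24 h, n = 10, dosed orally. Eight hours later histamine dihydrochloride given iv at a lethal dose of 1 mg/kg. Survival beyond 30 min scored all-or-none; percent inhibition of lethality reported.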

Cavia porcellus [11] = assay: Histamine induced in lethality in guinea pigs at 8 hr after oral dose of 0.3 mg/kg; type: functional; how it was run: as §2
Cavia porcellus [12] = organism: Cavia porcellus; assay: animal or person; settings: po, 8 h, read-out: Inhibition

Chain of Histamine H1 receptor (Mus musculus) (P70174 whole entry): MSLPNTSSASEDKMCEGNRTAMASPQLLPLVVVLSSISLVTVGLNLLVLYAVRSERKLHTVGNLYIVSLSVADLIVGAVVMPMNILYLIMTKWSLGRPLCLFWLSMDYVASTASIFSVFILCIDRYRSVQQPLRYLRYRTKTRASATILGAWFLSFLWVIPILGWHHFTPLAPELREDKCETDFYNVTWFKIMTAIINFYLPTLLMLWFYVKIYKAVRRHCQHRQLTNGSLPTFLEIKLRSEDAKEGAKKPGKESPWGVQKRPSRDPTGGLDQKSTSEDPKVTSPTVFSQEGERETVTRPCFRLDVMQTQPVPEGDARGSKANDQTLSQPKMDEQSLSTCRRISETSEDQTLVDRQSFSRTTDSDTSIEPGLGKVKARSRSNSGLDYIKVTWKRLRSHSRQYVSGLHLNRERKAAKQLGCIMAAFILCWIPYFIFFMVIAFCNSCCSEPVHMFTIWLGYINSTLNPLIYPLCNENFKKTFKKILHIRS

SMILES	Selectivity [1]	Inhibition (Rattus norvegicus [2])	ID50 [3]	Inhibition (Rattus norvegicus [4])	ED50 (Mus musculus [5])	Inhibition (Rattus norvegicus [6])	Inhibition (Rattus norvegicus [7])	other results
CC(CN1CCC(=C2c3ccc(F)cc3OCc3cccnc32)CC1)C(=O)O (configuration not stated)	210	20%	2.3 mg/kg	100%	0.011 mg/kg	60%	–	–
O=C(O)CCN1CCC(=C2c3cccc(F)c3OCc3cccnc32)CC1	–	0%	–	100%	–	20%	–	–
O=C(O)CCN1CCC(=C2c3cccc(Cl)c3OCc3cccnc32)CC1	–	–	–	60%	–	0%	100%	–
O=C(O)CCN1CCC(=C2c3cc([N+](=O)[O-])ccc3OCc3cccnc32)CC1	–	–	–	20%	–	0%	80%	–
Cc1ccc2c(c1)OCc1ncccc1C2=C1CCN(CCC(=O)O)CC1	–	0%	–	60%	–	20%	100%	–
O=C(O)CCN1CCC(=C2c3ccc(Cl)cc3OCc3cccnc32)CC1	–	–	–	80%	–	0%	100%	–
O=C(O)CCN1CCC(=C2c3ccccc3OCc3cccnc32)CC1	1600	–	19 mg/kg	100%	0.012 mg/kg	0%	–	PCoct [8]: 0.52; ED50 (Mus musculus [9]): > 100 mg/kg
CN1CCC(=C2c3ccccc3COc3ccccc32)CC1	22	–	0.77 mg/kg	60%	0.035 mg/kg	0%	100%	ED50 (Mus musculus [9]): 0.73 mg/kg
CN1CCC(=C2c3ccccc3CC(=O)c3sccc32)CC1 [KETOTIFEN]	2.8	–	0.65 mg/kg	–	0.23 mg/kg	–	–	inhibition in vivo at 0.02 mg/kg (Cavia porcellus [10]): 10%
CC(=O)c1ccc2c(c1)C(=C1CCN(CCC(=O)O)CC1)c1ncccc1CO2	–	–	–	20%	–	0%	100%	–
CN1CCC(=C2c3ccccc3OCc3ncccc32)CC1	20	–	0.49 mg/kg	100%	0.025 mg/kg	0%	–	PCoct [8]: 54.3; ED50 (Mus musculus [9]): 9.9 mg/kg
Cc1ccc2c(c1)OCc1cccnc1C2=C1CCN(CCC(=O)O)CC1	–	0%	–	40%	–	20%	100%	–
O=C(O)CCN1CCC(=C2c3ccccc3OCc3ncccc32)CC1	340	0%	3.4 mg/kg	100%	0.01 mg/kg	40%	–	PCoct [8]: 0.56; ED50 (Mus musculus [9]): > 100 mg/kg
O=C(O)CCN1CCC(=C2c3ccccc3COc3ccccc32)CC1	16	20%	0.062 mg/kg	100%	0.0038 mg/kg	60%	–	PCoct [8]: 9.66; ED50 (Mus musculus [9]): 16 mg/kg
O=C(O)CCN1CCC(=C2c3ccc(F)cc3OCc3ncccc32)CC1	680	40%	2.5 mg/kg	–	0.0037 mg/kg	100%	–	inhibition in vivo at 0.3 mg/kg (Cavia porcellus [11]): 60%; ED50 (Rattus norvegicus [7]): 0.034 mg/kg
COc1ccc2c(c1)OCc1ncccc1C2=C1CCN(CCC(=O)O)CC1	–	0%	–	100%	–	40%	–	–

SMILES	Selectivity [1]	Inhibition (Rattus norvegicus [2])	ID50 [3]	Inhibition (Rattus norvegicus [4])	ED50 (Mus musculus [5])	Inhibition (Rattus norvegicus [6])	Inhibition (Rattus norvegicus [7])	other results
O=C(O)CCN1CCC(=C2c3ccc(F)cc3OCc3cccnc32)CC1	560	0%	14 mg/kg	100%	0.025 mg/kg	40%	–	inhibition in vivo at 0.3 mg/kg (Cavia porcellus [11]): 90%; ED50 (Rattus norvegicus [7]): 0.29 mg/kg
O=C(O)CCN1CCC(=C2c3cc(F)ccc3OCc3cccnc32)CC1	–	–	–	20%	–	0%	100%	–
CCOC(=O)N1CCC(=C2c3ccc(Cl)cc3CCc3cccnc32)CC1 [LORATADINE]	–	–	–	–	0.21 mg/kg	–	–	inhibition in vivo at 0.3 mg/kg (Cavia porcellus [11]): 80%
COc1ccc2c(c1)OCc1cccnc1C2=C1CCN(CCC(=O)O)CC1	–	–	–	20%	–	0%	100%	–
O=C(O)CCN1CCC(=C2c3cccc([N+](=O)[O-])c3OCc3cccnc32)CC1	–	–	–	0%	–	–	60%	–
Cc1ccc(/C(=C\CN2CCCC2)c2cccc(/C=C/C(=O)O)n2)cc1 [ACRIVASTINE]	>480	–	> 300 mg/kg	–	0.63 mg/kg	–	–	ED50 (Rattus norvegicus [7]): 3.3 mg/kg; inhibition in vivo at 0.16 mg/kg (Cavia porcellus [12]): 0%
O=C(O)CCN1CCC(=C2c3cc(C(=O)O)ccc3OCc3cccnc32)CC1	–	–	–	0%	–	–	20%	–
O=C(O)CCN1CCC(=C2c3ccc(Br)cc3OCc3cccnc32)CC1	–	0%	–	60%	–	40%	100%	–
CN1CCC(=C2c3ccccc3OCc3cccnc32)CC1	18	–	0.2 mg/kg	100%	0.011 mg/kg	0%	–	PCoct [8]: 28.4; ED50 (Mus musculus [9]): > 100 mg/kg
O=C(O)CCN1CCC(=C2c3ccc(Cl)cc3OCc3ncccc32)CC1	–	40%	–	100%	–	80%	–	–
CC(CC(=O)O)N1CCC(=C2c3ccc(F)cc3OCc3cccnc32)CC1 (configuration not stated)	–	–	–	0%	–	–	100%	–
CC(CN1CCC(=C2c3ccc(F)cc3OCc3ncccc32)CC1)C(=O)O (configuration not stated)	–	20%	–	–	–	100%	–	–
COc1ccc2c(c1)C(=C1CCN(CCC(=O)O)CC1)c1ncccc1CO2	–	0%	–	60%	–	20%	80%	–
O=C(O)CCN1CCC(=C2c3cc(Cl)ccc3OCc3cccnc32)CC1	–	–	–	100%	–	0%	–	–
O=C(O)CCN1CCC(=C2c3cc(F)ccc3OCc3ncccc32)CC1	–	0%	–	100%	–	60%	–	–
